Data from ChEMBL document CHEMBL2384906, “Biological activity, design, synthesis and structure activity relationship of some novel derivatives of curcumin containing sulfonamides” (Eur J Med Chem, 2013).
≈ marks a conversion by molar mass, not a printed value. Calls of active or inactive are those of the source. The calls are words filed in the database; no cut-off is given here.

Experiments:
[1] = system: Pseudomonas aeruginosa; assay: Antimicrobial activity against Pseudomonas aeruginosa ATCC 15499 assessed as diameter of inhibition zone at 80 uM after 24 hrs by Kirby -Baur disc diffusion method; type: functional
In short: (§1)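 Kirby-Bauer disc diffusion was used. Acetone stocks (160 µM) were serially doubled down to 80, 40 and 20 µM. 4 µL of each went onto 5 mm sterile paper discs, which were dried 30 min at 50 °C. Inoculum was 1.5 × 10⁸ CFU/mL diluted to 3 × 10² CFU/mL, and 50 µL was spread on Mueller-Hinton agar. After 24 h at 37 °C the inhibition-zone diameter was measured. Ciprofloxacin served as positive control.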

[2] = system: Pseudomonas aeruginosa; assay: Antimicrobial activity against Pseudomonas aeruginosa ATCC 15499 after 24 hrs by broth micro serial dilution method; type: functional
In short: (§2)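 This was broth microdilution in autoclaved Mueller-Hinton broth. 150 µL of compound per well was serially diluted […], and 50 µL of test organism was added. Plates were incubated 24 h at 37 °C and optical density was read.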

[3] = system: Salmonella typhi; assay: Antimicrobial activity against Salmonella typhi ATCC 23564 assessed as diameter of inhibition zone at 80 uM after 24 hrs by Kirby -Baur disc diffusion method; type: functional; conditions: for diameter of the inhibition zone (DIZ): Salmonella enterica subsp. enterica serovar Typhi
[4] = system: Staphylococcus aureus; assay: Antimicrobial activity against Staphylococcus aureus ATCC 11632 assessed as diameter of inhibition zone at 80 uM after 24 hrs by Kirby -Baur disc diffusion method; type: functional; in short: as §1
[5] = system: Bacillus cereus; assay: Antimicrobial activity against Bacillus cereus MTCC 7350 after 24 hrs by broth micro serial dilution method; type: functional; in short: as §2
[6] = system: Salmonella typhi; assay: Antimicrobial activity against Salmonella typhi ATCC 23564 after 24 hrs by broth micro serial dilution method; type: functional
[7] = system: Escherichia coli; assay: Antimicrobial activity against Escherichia coli ATCC 35218 after 24 hrs by broth micro serial dilution method; type: functional; in short: as §2
[8] = system: Bacillus cereus; assay: Antimicrobial activity against Bacillus cereus MTCC 7350 assessed as diameter of inhibition zone at 80 uM after 24 hrs by Kirby -Baur disc diffusion method; type: functional; in short: as §1
[9] = system: Escherichia coli; assay: Antimicrobial activity against Escherichia coli ATCC 35218 assessed as diameter of inhibition zone at 80 uM after 24 hrs by Kirby -Baur disc diffusion method; type: functional; in short: as §1
[10] = system: Staphylococcus aureus; assay: Antimicrobial activity against Staphylococcus aureus ATCC 11632 after 24 hrs by broth micro serial dilution method; type: functional; in short: as §2
[11] = system: Salmonella typhi; assay: Antimicrobial activity against Salmonella typhi ATCC 23564 assessed as diameter of inhibition zone at 40 uM after 24 hrs by Kirby -Baur disc diffusion method; type: functional; conditions: Salmonella enterica subsp. enterica serovar Typhi
[12] = system: Curvularia lunata; assay: Antifungal activity against Curvularia lunata MTCC 581 assessed as zone of inhibition at 20 uM after 48 hrs by disc diffusion method; type: functional
In short: (§3)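 Spores from 4-day potato dextrose agar cultures, suspended in sterile water at 1.5 × 10⁵ CFU/mL. 0.2 mL was spread on potato dextrose agar. 5 mm filter-paper discs soaked with test compound were laid on the lawn. Incubation was 48 h at 28 °C, then the inhibition zone was measured in mm. Fluconazole was the positive control and acetone the negative control.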

[13] = system: HepG2; assay: Cytotoxicity against human HepG2 cells after 24 hrs by MTT assay; type: functional, cell-based
In short: (§4)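 The MTT assay seeded 5 × 10⁴ cells per well and grew them 24 h in RPMI 1640 with compound at 2.5–200 µM. Medium without cells was the blank and adriamycin the positive control. MTT was added for 4 h at 37 °C, formazan was solubilised, and absorbance was read at 570 nm. IC50 is the concentration that cuts viability 50% against untreated cells.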

[14] = system: Mus musculus; assay: Antiinflammatory activity in mouse assessed as inhibition of carrageenan-induced increase in paw volume at 200 mg/kg administered 1 hr prior to carrageenan challenge measured after 3 hrs relative to control; type: functional
In short: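 Mice were fasted 2 h and placed in groups of five. Controls received saline i.p. Phenylbutazone was given at 100 mg/kg i.p., curcumin at 200 mg/kg i.p., and derivatives at 200 mg/kg. After 1 h, 0.1 mL of 1% carrageenan in saline was injected subplantar into the right hind paw. Paw volume was followed by plethysmometer for 3 h, and % inhibition was calculated as (Vc − Vt)/Vc × 100.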

[15] = system: HCT-116; assay: Cytotoxicity against human HCT116 cells after 24 hrs by MTT assay; type: functional, cell-based; in short: as §4
[16] = system: Aspergillus niger; assay: Antifungal activity against Aspergillus niger MTCC 1108 after 48 hrs; type: functional
[17] = system: Trichoderma viride; assay: Antifungal activity against Trichoderma viride MTCC 1107 after 48 hrs; type: functional; conditions: MTCC 1107, 48 h
[18] = system: Curvularia lunata; assay: Antifungal activity against Curvularia lunata MTCC 581 assessed as zone of inhibition at 80 uM after 48 hrs by disc diffusion method; type: functional; conditions: MTCC 581, 48 h, read-out: IZ; in short: as §3
[19] = system: Aspergillus flavus; assay: Antifungal activity against Aspergillus flavus MTCC 1021 assessed as zone of inhibition at 80 uM after 48 hrs by disc diffusion method; type: functional; in short: as §3
[20] = system: Salmonella typhi; assay: Antimicrobial activity against Salmonella typhi ATCC 23564 assessed as diameter of inhibition zone at 20 uM after 24 hrs by Kirby -Baur disc diffusion method; type: functional; conditions: Salmonella enterica subsp. enterica serovar Typhi
[21] = system: Curvularia lunata; assay: Antifungal activity against Curvularia lunata MTCC 581 after 48 hrs; type: functional; conditions: MTCC 581, 48 h
[22] = system: QG-56; assay: Cytotoxicity against human QG56 cells after 24 hrs by MTT assay; type: functional, cell-based; in short: as §4
[23] = system: HeLa; assay: Cytotoxicity against human HeLa cells after 24 hrs by MTT assay; type: functional, cell-based; in short: as §4
[24] = system: Trichoderma viride; assay: Antifungal activity against Trichoderma viride MTCC 1107 assessed as zone of inhibition at 40 uM after 48 hrs by disc diffusion method; type: functional; in short: as §3
[25] = system: Curvularia lunata; assay: Antifungal activity against Curvularia lunata MTCC 581 assessed as zone of inhibition at 40 uM after 48 hrs by disc diffusion method; type: functional; in short: as §3
[26] = system: Aspergillus niger; assay: Antifungal activity against Aspergillus niger MTCC 1108 assessed as zone of inhibition at 80 uM after 48 hrs by disc diffusion method; type: functional; in short: as §3
[27] = system: Trichoderma viride; assay: Antifungal activity against Trichoderma viride MTCC 1107 assessed as zone of inhibition at 20 uM after 48 hrs by disc diffusion method; type: functional; in short: as §3
[28] = system: Aspergillus flavus; assay: Antifungal activity against Aspergillus flavus MTCC 1021 after 48 hrs; type: functional
[29] = system: Trichoderma viride; assay: Antifungal activity against Trichoderma viride MTCC 1107 assessed as zone of inhibition at 80 uM after 48 hrs by disc diffusion method; type: functional; conditions: MTCC 1107, 48 h, read-out: IZ; in short: as §3
[30] = Salmonella enterica subsp. enterica serovar Typhi
[31] = Salmonella enterica, ATCC 23564, 24 h

| Structure (SMILES) | diameter of the inhibition zone (DIZ) [1] | MIC [2] | diameter of the inhibition zone (DIZ) [3] | diameter of the inhibition zone (DIZ) [4] | MIC [5] | MIC [6, 30] | MIC ([7]; ATCC 35218, 24 h) [µM] | diameter of the inhibition zone (DIZ) [8] | diameter of the inhibition zone (DIZ) [9] | MIC [10] | MIC [6, 31] [µM] | MIC [7] | MIC [16] | MIC [17] [µM] | zone of inhibition at 80 µM [18] [mm] | inhibition zone (IZ) [19] | MIC [21] [µM] | inhibition zone (IZ) [26] | zone of inhibition at 80 µM [29] [mm] | further results |
| --- | --- | --- | --- | --- | --- | --- | --- | --- | --- | --- | --- | --- | --- | --- | --- | --- | --- | --- | --- | --- |
| Nc1ccc(S(=O)(=O)Nc2ccccn2)cc1 [SULFAPYRIDINE] | inactive | inactive | inactive | inactive | inactive | inactive | > 160 | inactive | inactive | inactive |  |  |  |  |  |  |  |  |  |  |
| Cc1cc(C)nc(NS(=O)(=O)c2ccc(N)cc2)n1 [SULFAMETHAZINE] | inactive | inactive | inactive | inactive | inactive |  | > 160 | inactive | inactive | inactive | > 160 |  |  |  |  |  |  |  |  |  |
| Nc1ccc(S(N)(=O)=O)cc1 | inactive | inactive | inactive | inactive | inactive | inactive |  | inactive | inactive | inactive |  | inactive |  |  |  |  |  |  |  |  |
| COc1cc(/C=C/c2noc(/C=C/c3ccc(O)c(OC)c3)c2/N=N/c2ccc(S(N)(=O)=O)cc2)ccc1O | inactive | inactive |  | inactive | inactive |  |  | inactive | inactive | inactive | > 80 | inactive | inactive | > 80 | 9 | inactive | > 80 | inactive | 11 | diameter of the inhibition zone (DIZ) [11]: inactive; inhibition zone (IZ) [12]: inactive; IC50 [13]: Not Active; inhibition in vivo at 200 mg/kg [14]: 24.1%; IC50 [15]: Not Active; diameter of the inhibition zone (DIZ) [20]: inactive; IC50 [22]: Not Active; IC50 [23]: Not Active; inhibition zone (IZ) [24]: inactive; inhibition zone (IZ) [25]: inactive; zone of inhibition at 80 µM ([3]; Salmonella enterica, ATCC 23564, 24 h, read-out: DIZ): 11 mm; inhibition zone (IZ) [27]: inactive; MIC [28]: inactive |
| OC(Cn1cncn1)(Cn1cncn1)c1ccc(F)cc1F [FLUCONAZOLE] |  |  |  |  |  |  |  |  |  |  |  |  | inactive | 20 (≈ 6.13 µg/mL) | 28 | inactive | 20 (≈ 6.13 µg/mL) | inactive | 29 | zone of inhibition at 20 µM ([12]; MTCC 581, 48 h, read-out: IZ): 24 mm; zone of inhibition at 40 µM ([24]; MTCC 1107, 48 h, read-out: IZ): 24 mm; zone of inhibition at 40 µM ([25]; MTCC 581, 48 h, read-out: IZ): 27 mm; zone of inhibition at 20 µM ([27]; MTCC 1107, 48 h, read-out: IZ): 21 mm; MIC ([28]; MTCC 1021, 48 h): > 80 µM |
